Measurements taken from PubChem BioAssay AID624467 (The Scripps Research Institute Molecular Screening Center, 2012).
Out of some 360,000 compounds screened, about 3,600 (1%) were called active. Many of the other results were omitted from the sample, so actives are more common in it than they were. A number with no mark means an inactive call.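 The calls were made as follows: active = activation above the mean activation of all test compounds in the run plus 3 SD (cut at about 38% in these data); inactive = the rest.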

The compounds below were run against Trace amine-associated receptor 1 (Homo sapiens) (UniProt Q96RJ0) (assay: human TAAR1 agonists, primary screen, Fluo-8 calcium fluorescence, CHO RD-HGA16 cells (AID 624467)). Conditions: CHO RD-HGA16 TAAR1, Fluo-8 calcium fluorescence; at 3 µM; hits give high values.
Trace amine-associated receptor 1 (Homo sapiens), sequence (Q96RJ0 whole entry, looked up): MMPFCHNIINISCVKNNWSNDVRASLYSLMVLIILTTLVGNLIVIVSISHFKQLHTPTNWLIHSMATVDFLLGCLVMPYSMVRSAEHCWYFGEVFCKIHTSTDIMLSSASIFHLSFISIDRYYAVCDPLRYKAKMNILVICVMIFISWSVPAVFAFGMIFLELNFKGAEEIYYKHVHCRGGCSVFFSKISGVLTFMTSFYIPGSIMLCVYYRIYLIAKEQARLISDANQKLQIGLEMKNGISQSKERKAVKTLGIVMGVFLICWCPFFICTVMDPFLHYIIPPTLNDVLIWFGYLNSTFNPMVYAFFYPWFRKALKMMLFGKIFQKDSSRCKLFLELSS
Summary of the method: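 Signal – calcium-sensitive Fluo-8 signal, excitation 470-495, emission 515-575 nm · System – RD-HGA16 (CHO) cells co-expressing Gα16 and hTAAR1 · Incubation – 17-24 h seeding, 75 min 37 °C dye, 30 min RT · Compound dosing – 3 µM single concentration · Repeats – no replicates (n 1)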
COc1cc(OC)cc(C(=O)NCCN2CCC3(CC2)C(=O)NCN3c2ccccc2)c1 gave an activation of 0.43%.
In the case of CC(Cc1ccccc1)NC=O (stereo not given), the activation is reported as 68.4% (active).
With O=c1[nH]c(=O)n(CCc2ccccc2)c(O)c1/C=N/N1CCOCC1 the activation was 7.45%.
Work on CCN(CC)C(=O)[C@@H]1C=C2c3cccc4[nH]c(Br)c(c34)C[C@H]2N(C)C1 yielded an activation of 0.25%.
Cc1cc(N2CCNC[C@@H]2C)ccc1N1CC[C@H](O)C1 gave an activation of 0.68%.
In the case of C[N+]12CN3CN(CN(C3)C1)C2, the activation is reported as 4.95%.
In the case of CCN(CC)C(=O)c1ccc(NC(=O)c2cc(-n3cnnc3)ccc2Cl)cc1, the activation is reported as 8.2%.
Compound O=S(=O)(c1ccccc1)N1CCC2CCNC2C1 (stereo not given) has an activation of 2.18%.
Work on O=C(N/N=C/c1c(O)n(C2CC2)c(=S)[nH]c1=O)c1ccccc1Cl yielded an activation of -1.25%.
CCC(=O)OC(Cc1ccccc1)(c1ccccc1)C(C)CN(C)C (stereo not given) gave an activation of 1.23%.
Work on c1ccc2sc(N3CCNCC3)nc2c1 yielded an activation of 10.3%.
With Brc1ccc2c(c1)CNCc1cnnn1-2 the activation was 2.44%.
With COc1ccc(NC(=O)N2CCC3(CC2)OCCO3)c(OC)c1 the activation was 4.78%.
COc1cccc(OC)c1C(=O)NC(=S)N1C[C@H]2C[C@H](C1)c1cccc(=O)n1C2 gave an activation of 4.06%.
For O=C1NC(=O)N(Cc2ccco2)C(=O)/C1=C\c1ccc(-c2ccc(F)cc2)o1, the activation was 51.8% (active).
With CC12CN3CC(C)(CN(C1)C3c1cccs1)C2 (stereo not given) the activation was 8.25%.
For CC(Cc1ccccc1)NCCC(c1ccccc1)c1ccccc1 (stereo not given), the activation was 44.2% (active).
O=c1[nH]c2ccccc2n1C1CCN(C(c2ccccc2)c2nnnn2Cc2ccccc2)CC1 (stereo not given) showed an activation of 10.1%.
Compound CC(=NC1CCN(Cc2ccccc2)CC1)c1c(O)n(C)c(=O)n(C)c1=O has an activation of -0.62%.
COc1cc(C(=O)N2Cc3ccc(Br)cc3-n3nncc3C2)cc(OC)c1OC showed an activation of 1.8%.
Compound O=C1CC(=O)N(Cc2ccccc2)C(=O)N1CCCCCCN1C(=O)CC(=O)N(Cc2ccccc2)C1=O has an activation of 1.5%.
Work on Cn1c(O)c(C=NCCCC(=O)O)c(=O)n(C)c1=O yielded an activation of 1.16%.
Work on CCC(C)NC1(c2ccccc2)CCCCC1 (stereo not given) yielded an activation of 3.45%.
With c1ccc(C(CN2CCCCC2)c2ccccc2)cc1 the activation was 5.89%.
With CC(CC(C#N)(c1ccccc1)c1ccccc1)N1CCCCC1 (stereo not given) the activation was 1.72%.
For CCN1CC2C3CCC(C)(O3)C2C1 (stereo not given), the activation was 1.68%.
In the case of CCCCC(=O)N/N=C/c1c(O)n(CC)c(=S)n(CC)c1=O, the activation is reported as 115% (active).
For Clc1ccc2nc3c(c(-c4ccccc4)c2c1)CNCC3, the activation was 55% (active).
In the case of COc1ccc(Br)cc1CNCCc1cccc(Cl)c1, the activation is reported as 49.1% (active).
In the case of COc1ccc(CNCCc2c[nH]c3ccccc23)cc1OC, the activation is reported as 1.21%.
